Results from publication PMC3501882 (Diabetes, 2012).
Residues, ends and D or L forms follow the SMILES beside them.

Key:
PD-12.4.4 T-cell clone = assay: IFN-γ response of insulin-reactive T-cell clone to antigen; assay type: cell-based, NOD mouse; settings: for IFN-γ response of PD-12.4.4 to peptide (in words): increasing peptide concentrations, Fig. 1A, 1D
BDC-2.5 T-cell clone = assay: IFN-γ response of T-cell clone to antigen; assay type: cell-based, NOD mouse; settings: for IFN-γ response of BDC-2.5 to peptide (in words): increasing peptide concentrations, before and after TGase treatment, Fig. 1B, 1C
[1] = system: CD4 T cells from BDC-2.5 TCR-Tg mice; assay: T-cell proliferation assay; assay type: cell-based, mouse; settings: for Proliferative response of BDC-2.5 TCR-Tg CD4 T cells (in words): Fig. 2A, WE14 at 200 μg/mL (120 μmol/L)
Outline: (§1)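 Spleen cells from TCR-transgenic NOD mice (2–5 months old) labeled with 2.5 μmol/L CFSE. Cultured at 1 × 10^6/well with peptide antigen, medium, or anti-CD3ε 0.1 μg/mL for 4 days. Cells stained for CD4 and analysed by flow cytometry, gated on CD4/lymphocyte events. Read-out: percentage of divided cells, mean and SD per mouse over two independent experiments.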

[2] = system: CD4 T cells from BDC-6.9 TCR-Tg mice; assay: T-cell proliferation assay; assay type: cell-based, mouse; settings: Fig. 2A; negative control T cells
Outline: as §1

[3] = assay type: physicochemical; settings: poorly soluble peptides were used as suspensions in assays
[4] = system: guinea pig transglutaminase; settings: increasing putrescine 0.06–15.6 mmol/L in the reaction mixture; gel lanes 2–10

KCNTATCATQRLANFLVRSS [KS20]
IFN-γ response of PD-12.4.4 to peptide (in words) (PD-12.4.4 T-cell clone): did not respond
IFN-γ response of BDC-2.5 to peptide (in words) (BDC-2.5 T-cell clone): remain inactive
Proliferative response of BDC-2.5 TCR-Tg CD4 T cells (in words) [1]: no proliferative response
Effect of TGase treatment of the peptide on T-cell proliferation ([1]; any peptide concentration tested, data not shown): did not alter the T-cell proliferation responses
Proliferative response of BDC-6.9 TCR-Tg CD4 T cells (in words) [2]: no proliferative response

CSCC[C@H](NC(=O)[C@H](CCCNC(=N)N)NC(=O)[C@H](CO)NC(=O)[C@@H](N)Cc1c[nH]c2ccccc12)C(=O)N[C@@H](CC(=O)O)C(=O)N[C@@H](CCC(N)=O)C(=O)N[C@@H](CC(C)C)C(=O)N[C@@H](C)C(=O)N[C@@H](CCCCN)C(=O)N[C@@H](CCC(=O)O)C(=O)N[C@@H](CC(C)C)C(=O)N[C@H](C(=O)N[C@@H](C)C(=O)N[C@@H](CCC(=O)O)C(=O)O)[C@@H](C)O [WE14] (H-WSRMDQLAKELTAE-OH)
Solubility in water (in words) [3]: solubilized directly in sterile water

FVKQHLCGSHLVEALYLVCGERGFFYTPMS [insulin B-chain]
Solubility in water (in words) [3]: only poorly soluble in water
Effect of TGase treatment on PD-12.4.4 response (PD-12.4.4 T-cell clone; Fig. 1D): not increased significantly
IFN-γ response of PD-12.4.4 to peptide (in words) (PD-12.4.4 T-cell clone): responded
IFN-γ response of BDC-2.5 to peptide (in words) (BDC-2.5 T-cell clone): remain inactive

WSRMDELAKELTAE [WE14-Q6E]
Solubility in water (in words) [3]: solubilized directly in sterile water
IFN-γ response of BDC-2.5 to peptide (in words) (BDC-2.5 T-cell clone): no better than unmodified WE14

NCCCCN [putrescine]
Effect of inhibitor on TGase-catalysed WE14 oligomerization [4]: decreasing peptide oligomerization
Effect of putrescine on antigenicity of β-Mem positive control antigen (BDC-2.5 T-cell clone; data not shown): did not affect the antigenicity
Effect of inhibitor in TGase reaction on BDC-2.5 response to converted peptide (BDC-2.5 T-cell clone; increasing putrescine 0.06–15.6 mmol/L, Fig. 6A top, lanes 2–10): diminished T-cell responses

DTKVMKCVLEVISD [ChgA29–42]
Solubility in water (in words) [3]: only poorly soluble in water
IFN-γ response of PD-12.4.4 to peptide at 66 μg/mL (PD-12.4.4 T-cell clone; 66 μg/mL (42 μmol/L), in the absence of TGase): very small PD-12.4.4 response
IFN-γ response of PD-12.4.4 to peptide (in words) (PD-12.4.4 T-cell clone): not antigenic at higher or lower peptide concentrations
Effect of TGase treatment on antigenicity of the peptide (BDC-2.5 T-cell clone; BDC-2.5 (for WE14 also BDC-10.1 and BDC-9.46), IFN-γ ELISA): did not lead to an increase of antigenicity
IFN-γ response of BDC-2.5 to peptide (in words) (BDC-2.5 T-cell clone): not antigenic
Proliferative response of BDC-2.5 TCR-Tg CD4 T cells (in words) [1]: no proliferative response
Proliferative response of BDC-6.9 TCR-Tg CD4 T cells (in words) [2]: no proliferative response

EKAHRPIWARMDAKK
Proliferative response of BDC-2.5 TCR-Tg CD4 T cells (in words) [1]: responded
